Measurements published in paper PMC9924077 (Cell stem cell, 2022).

Legend:
hiPSC-CMs = assay type: cell-based, human; conditions: for apparent risk in this study compared with actual clinical practice: hiPSC-CMs, Torsadogenic safety margin
DCM and HCM hiPSC-CMs = assay type: cell-based, human; conditions: for asystole safety margin versus isogenic control: DCM RBM20 p.R634Q and PLN p.R14del, HCM MYBPC3 p.R943X and TPM1 p.K37E versus isogenic control hiPSC-CMs; for Torsadogenic safety margin in DCM and HCM hiPSC-CMs versus isogenic control: DCM and HCM lines versus HD.15S1 isogenic control
Procedure, shortened: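 Cells were HCM (TPM1, MYBPC3) and DCM (TNNT2, RBM20, PLN) hiPSC-CMs made by Cas9/ssODN knock-in and Sanger-verified, plus isogenic control. They were plated at 25,000/well for ≥4 days, dye-loaded with VF2.1.Cl/Hoechst for 50 min at 37°C, exposed to drug for 15 min at 37°C, and imaged at 33 Hz for 10 s. Design: 8 doses, 3 differentiation batches × 3 technical repeats. CNN arrhythmic/asystolic probability was fitted by binomial glm against log dose, with EC50 and 95% CI.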

[1] = risk of TdP arrhythmia at clinical exposures; cited from earlier work
[2] = system: hiPSC-derived cardiomyocytes; conditions: tested at concentrations exceeding 100 times the free Cmax; cited from earlier work
[3] = healthy donor hiPSC-CMs, 8 concentrations

## COC(=O)C1=C(C)NC(C)=C(C(=O)OC)C1c1ccccc1[N+](=O)[O-] [nifedipine, Nifedipine]
hiPSC-CMs; [3]
  asystole (probability of asystole class, CNN) versus dose: dose-dependent induction of asystole

## CN(CCOc1ccc(NS(C)(=O)=O)cc1)CCc1ccc(NS(C)(=O)=O)cc1 [dofetilide, Dofetilide]
DCM and HCM hiPSC-CMs
  asystole safety margin versus isogenic control: heightened propensity to cause asystole

## COc1ccccc1OCC(O)CN1CCN(CC(=O)Nc2c(C)cccc2C)CC1 (stereo not drawn) [ranolazine, Ranolazine]
hiPSC-CMs
  apparent risk in this study compared with actual clinical practice: riskier
[1]
  CiPA TdP risk classification: low-no risk

## Cc1cccc(C)c1OCC(C)N (stereo not drawn) [mexiletine, Mexiletine]
hiPSC-CMs
  apparent risk in this study compared with actual clinical practice: riskier
[1]
  CiPA TdP risk classification: low-no risk

## CC(C)COCC(CN(Cc1ccccc1)c1ccccc1)N1CCCC1 (stereo not drawn) [bepridil, Bepridil]
hiPSC-CMs
  apparent risk in this study compared with actual clinical practice: appeared less
[1]
  CiPA TdP risk classification: high-risk
[2]
  response in hiPSC-derived cardiomyocytes in previous studies: non-arrhythmic responses

## Cc1nccn1CC1CCc2c(c3ccccc3n2C)C1=O (stereo not drawn) [ondansetron, Ondansetron]
[1]
  CiPA TdP risk classification: intermediate

## O=C(CCCN1CC=C(n2c(=O)[nH]c3ccccc32)CC1)c1ccc(F)cc1 [droperidol, Droperidol]
hiPSC-CMs
  apparent risk in this study compared with actual clinical practice: riskier
DCM and HCM hiPSC-CMs
  asystole safety margin versus isogenic control: heightened propensity to cause asystole
  Torsadogenic safety margin in DCM and HCM hiPSC-CMs versus isogenic control: trended towards increased risk
[1]
  CiPA TdP risk classification: intermediate risk

## CCCCCCCN(CC)CCCC(O)c1ccc(NS(C)(=O)=O)cc1 (stereo not drawn) [ibutilide, Ibutilide]
hiPSC-CMs; [3]
  arrhythmia probability (CNN) versus dose: continuous, dose-dependent increase in arrhythmia probability
DCM and HCM hiPSC-CMs
  asystole safety margin versus isogenic control: heightened propensity to cause asystole
  Torsadogenic safety margin in DCM and HCM hiPSC-CMs versus isogenic control: trended towards increased risk
[1]
  CiPA TdP risk classification: high
